Laboratory results reported in ChEMBL document CHEMBL4152207, “Discovery of potent and selective BRD4 inhibitors capable of blocking TLR3-induced acute airway inflammation” (Eur J Med Chem, 2018).
Calls of active or inactive are those of the source. The calls are words filed in the database; no cut-off is given here.

Tests used:
[1] = system: Mus musculus; experiment: Toxicity in mouse assessed as effect on platelet level at 1 to 50 mg/kg, ip dosed daily for 1 month; format: organism-based; settings: in vivo
[2] = target: Histamine H2 receptor (Homo sapiens) (UniProt P25021); experiment: Displacement of [125I]APT from human recombinant histamine H2 receptor at 10 uM after 120 mins by scintillation counting analysis relative to control
Histamine H2 receptor (Homo sapiens), sequence (P25021 whole entry): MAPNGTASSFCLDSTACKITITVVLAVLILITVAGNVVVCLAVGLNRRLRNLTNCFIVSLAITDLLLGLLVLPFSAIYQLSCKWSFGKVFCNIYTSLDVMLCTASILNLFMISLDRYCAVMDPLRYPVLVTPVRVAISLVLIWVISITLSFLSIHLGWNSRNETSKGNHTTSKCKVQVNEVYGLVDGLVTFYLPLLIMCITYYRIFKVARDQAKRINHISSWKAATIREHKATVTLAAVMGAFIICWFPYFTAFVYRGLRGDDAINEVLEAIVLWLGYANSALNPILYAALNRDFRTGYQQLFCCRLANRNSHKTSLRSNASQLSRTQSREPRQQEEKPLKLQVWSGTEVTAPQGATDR

[3] = system: Mus musculus; experiment: Hepatotoxicity in mouse assessed as effect on globulin level at 1 to 50 mg/kg, ip dosed daily for 1 month; format: toxicity, organism-based; settings: in vivo
Summary of the method: (§1)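 Groups of n = 5 mice were dosed daily at 1-50 mg/kg for one month. Liver function markers (albumin, globulin, ALK, ALT) were measured alongside body weight, blood counts and renal markers.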

[4] = AUC (0 to t) in rat at 20 mg/kg, po; format: ADME, organism-based; settings: in vivo
[5] = target: Muscarinic acetylcholine receptor M1 (Homo sapiens) (UniProt P11229); experiment: Displacement of [125I]pirenzepine from human recombinant M1 receptor at 10 uM after 60 mins by scintillation counting analysis relative to control
[6] = system: Mus musculus; experiment: Anti-inflammatory activity in poly(I:C)-induced airway inflammation C57BL/6 mouse model assessed as reduction in mKC expression in lung at 10 mg/kg, ip administered 1 day prior to poly(I:C) stimulation and redosed on day 2 followed by poly(I:C) stimulation; format: functional, organism-based
Summary of the method: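 Male C57BL/6J mice, 12 weeks old, were given 10 mg/kg i.p. one day before stimulation. The next day they got a second dose, immediately followed by intranasal poly(I:C) (300 μg in 50 μL PBS) or PBS alone. Compound was taken up in DMSO and diluted in 10% hydroxypropyl β-cyclodextrin in PBS. Mice were euthanized one day later and lung tissue was collected for cytokine expression.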

[7] = target: Beta-1 adrenergic receptor (Homo sapiens) (UniProt P08588); experiment: Displacement of [3H](-)CGP 12177 from human beta1 adrenoceptor at 10 uM after 60 mins by scintillation counting analysis relative to control
Beta-1 adrenergic receptor (Homo sapiens), sequence (P08588 whole entry, looked up): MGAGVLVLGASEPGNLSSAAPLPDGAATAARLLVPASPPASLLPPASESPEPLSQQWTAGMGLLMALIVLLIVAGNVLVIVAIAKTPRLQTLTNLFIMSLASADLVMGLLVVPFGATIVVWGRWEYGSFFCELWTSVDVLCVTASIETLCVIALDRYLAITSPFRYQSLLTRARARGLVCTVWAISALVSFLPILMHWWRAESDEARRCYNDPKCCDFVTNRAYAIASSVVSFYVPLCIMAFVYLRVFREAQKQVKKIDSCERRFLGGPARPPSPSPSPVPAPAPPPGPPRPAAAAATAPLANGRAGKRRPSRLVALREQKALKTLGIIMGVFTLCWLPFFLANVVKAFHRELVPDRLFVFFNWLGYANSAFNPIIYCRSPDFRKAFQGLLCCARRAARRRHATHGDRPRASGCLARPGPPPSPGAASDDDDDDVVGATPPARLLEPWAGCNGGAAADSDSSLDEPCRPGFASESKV

[8] = system: Mus musculus; experiment: Renal toxicity in mouse at 1 to 50 mg/kg, ip dosed daily for 1 month by histological analysis; format: organism-based; settings: in vivo
[9] = target: Muscarinic acetylcholine receptor M3 (Homo sapiens) (UniProt P20309); experiment: Displacement of [3H]4-DAMP from human recombinant M3 receptor at 10 uM after 60 mins by scintillation counting analysis relative to control
[10] = target: Muscarinic acetylcholine receptor M2 (Homo sapiens) (UniProt P08172); experiment: Displacement of [3H]AF-DX 384 from human recombinant M2 receptor at 10 uM after 60 mins by scintillation counting analysis relative to control
Muscarinic acetylcholine receptor M2 (Homo sapiens), sequence (P08172 whole entry): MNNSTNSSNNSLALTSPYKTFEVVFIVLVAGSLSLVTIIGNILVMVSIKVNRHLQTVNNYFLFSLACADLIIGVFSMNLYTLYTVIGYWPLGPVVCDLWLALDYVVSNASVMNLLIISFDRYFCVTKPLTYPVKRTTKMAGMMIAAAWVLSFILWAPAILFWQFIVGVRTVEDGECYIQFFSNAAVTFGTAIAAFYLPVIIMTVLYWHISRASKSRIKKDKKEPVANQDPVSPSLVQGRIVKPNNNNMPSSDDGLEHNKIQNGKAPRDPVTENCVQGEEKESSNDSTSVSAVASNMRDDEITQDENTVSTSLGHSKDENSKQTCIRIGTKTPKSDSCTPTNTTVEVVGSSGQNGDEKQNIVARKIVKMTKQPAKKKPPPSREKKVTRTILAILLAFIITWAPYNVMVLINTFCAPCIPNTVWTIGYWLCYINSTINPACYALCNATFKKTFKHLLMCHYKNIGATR

[11] = target: 3',5'-cyclic-AMP phosphodiesterase 4D (Homo sapiens) (UniProt Q08499); experiment: Displacement of [3H]cAMP from human recombinant PDE4D2 at 10 uM after 20 mins by scintillation counting analysis relative to control
[12] = target: Histamine H1 receptor (Homo sapiens) (UniProt P35367); experiment: Displacement of [3H]pyrilamine from human recombinant histamine H1 receptor at 10 uM after 60 mins by scintillation counting analysis relative to control
[13] = target: Prostaglandin G/H synthase 1 (Homo sapiens) (UniProt P23219); experiment: Inhibition of human recombinant COX1 using arachidonic acid as substrate after 3 mins by fluorimetric analysis; design: scale not given: the % may be the effect or the level left
Prostaglandin G/H synthase 1 (Homo sapiens), sequence (P23219 whole entry): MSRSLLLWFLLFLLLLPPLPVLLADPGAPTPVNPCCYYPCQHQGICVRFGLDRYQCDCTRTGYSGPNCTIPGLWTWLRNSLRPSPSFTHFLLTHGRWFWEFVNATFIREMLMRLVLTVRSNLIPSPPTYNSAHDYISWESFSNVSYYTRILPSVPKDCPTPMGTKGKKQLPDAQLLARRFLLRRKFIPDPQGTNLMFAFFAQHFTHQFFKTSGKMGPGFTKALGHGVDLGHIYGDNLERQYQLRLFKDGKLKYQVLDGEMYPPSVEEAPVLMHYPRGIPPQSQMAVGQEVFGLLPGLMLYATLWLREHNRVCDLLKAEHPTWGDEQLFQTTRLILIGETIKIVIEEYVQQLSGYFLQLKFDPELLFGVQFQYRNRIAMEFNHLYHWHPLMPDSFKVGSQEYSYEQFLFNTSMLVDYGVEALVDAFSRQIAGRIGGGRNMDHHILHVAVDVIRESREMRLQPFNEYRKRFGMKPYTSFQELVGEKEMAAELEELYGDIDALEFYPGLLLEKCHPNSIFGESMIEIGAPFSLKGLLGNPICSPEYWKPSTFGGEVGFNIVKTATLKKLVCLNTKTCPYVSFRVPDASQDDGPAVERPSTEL

[14] = system: Mus musculus; experiment: Toxicity in mouse assessed as effect on WBC levels at 1 to 50 mg/kg, ip dosed daily for 1 month; format: organism-based; settings: in vivo
[15] = system: Mus musculus; experiment: Toxicity in mouse assessed as effect on RBC levels at 1 to 50 mg/kg, ip dosed daily for 1 month; format: organism-based; settings: in vivo
[16] = target: Kappa-type opioid receptor (Homo sapiens) (UniProt P41145); experiment: Displacement of [3H]U69593 from human kappa opioid receptor at 10 uM after 60 mins by scintillation counting analysis relative to control
Kappa-type opioid receptor (Homo sapiens), sequence (P41145 whole entry): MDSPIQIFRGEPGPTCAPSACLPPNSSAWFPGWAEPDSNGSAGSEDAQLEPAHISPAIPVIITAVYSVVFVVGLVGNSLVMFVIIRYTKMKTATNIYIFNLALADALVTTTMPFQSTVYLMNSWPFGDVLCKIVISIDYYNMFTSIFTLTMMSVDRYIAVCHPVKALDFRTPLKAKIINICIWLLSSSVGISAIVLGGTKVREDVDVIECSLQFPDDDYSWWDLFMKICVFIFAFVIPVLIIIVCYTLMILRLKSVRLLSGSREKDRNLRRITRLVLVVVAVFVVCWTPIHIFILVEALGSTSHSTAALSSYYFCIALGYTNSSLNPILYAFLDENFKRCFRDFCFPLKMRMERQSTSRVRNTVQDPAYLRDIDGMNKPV

[17] = target: Mu-type opioid receptor (Homo sapiens) (UniProt P35372); experiment: Displacement of [3H]DAMGO from human recombinant mu opioid receptor at 10 uM after 120 mins by scintillation counting analysis relative to control
Mu-type opioid receptor (Homo sapiens), sequence (P35372 whole entry): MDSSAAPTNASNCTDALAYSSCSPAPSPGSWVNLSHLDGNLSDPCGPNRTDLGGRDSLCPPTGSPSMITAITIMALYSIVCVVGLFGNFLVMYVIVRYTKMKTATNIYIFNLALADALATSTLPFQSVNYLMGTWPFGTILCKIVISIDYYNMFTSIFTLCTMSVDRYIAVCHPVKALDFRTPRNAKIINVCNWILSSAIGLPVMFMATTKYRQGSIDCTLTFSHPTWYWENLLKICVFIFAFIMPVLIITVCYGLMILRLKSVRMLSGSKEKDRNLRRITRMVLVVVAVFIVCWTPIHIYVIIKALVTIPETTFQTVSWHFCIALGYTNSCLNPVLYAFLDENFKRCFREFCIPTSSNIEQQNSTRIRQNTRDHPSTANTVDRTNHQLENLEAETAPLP

[18] = target: hERG (KCNH2) (Homo sapiens, UniProt Q12809); experiment: Displacement of [3H]Dofetilide from human ERG at 10 uM after 60 mins by scintillation counting analysis relative to control; settings: probe [3H]Dofetilide, read-out: Activity
[19] = target: Cannabinoid receptor 2 (Homo sapiens) (UniProt P34972); experiment: Displacement of [3H]WIN 55212-2 from human recombinant CB2 receptor at 10 uM after 120 mins by scintillation counting analysis relative to control
[20] = target: 5-hydroxytryptamine receptor 3A (Homo sapiens) (UniProt P46098); experiment: Displacement of [3H]BRL 43694 from human recombinant 5-HT3 receptor at 10 uM after 120 mins by scintillation counting analysis relative to control
5-hydroxytryptamine receptor 3A (Homo sapiens), sequence (P46098 whole entry): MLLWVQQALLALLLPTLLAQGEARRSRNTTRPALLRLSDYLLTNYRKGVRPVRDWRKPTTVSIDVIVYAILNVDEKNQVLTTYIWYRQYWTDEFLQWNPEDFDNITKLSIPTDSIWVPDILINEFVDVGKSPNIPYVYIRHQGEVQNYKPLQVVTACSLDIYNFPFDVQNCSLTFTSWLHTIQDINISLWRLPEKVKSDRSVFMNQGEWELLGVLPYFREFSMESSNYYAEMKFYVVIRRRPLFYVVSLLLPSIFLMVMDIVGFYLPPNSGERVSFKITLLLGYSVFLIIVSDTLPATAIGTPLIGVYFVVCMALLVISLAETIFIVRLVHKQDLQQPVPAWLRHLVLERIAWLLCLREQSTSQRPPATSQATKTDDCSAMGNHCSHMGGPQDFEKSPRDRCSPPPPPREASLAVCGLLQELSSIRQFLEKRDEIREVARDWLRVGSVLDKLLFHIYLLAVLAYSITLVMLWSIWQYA

[21] = system: Mus musculus; experiment: Hepatotoxicity in mouse assessed as effect on ALT level at 1 to 50 mg/kg, ip dosed daily for 1 month; format: toxicity, organism-based; settings: in vivo; summary of the method: as §1
[22] = organism: Rattus norvegicus; experiment: Displacement of [125I]alpha-dendrotoxin from rat Voltage-gated potassium channel at 10 uM after 60 mins by scintillation counting analysis relative to control
Summary of the method: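 Run within a commercial off-target panel of receptors and enzymes, with compound tested at a single concentration of 10 μM.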

[23] = target: D(2) dopamine receptor (Homo sapiens) (UniProt P14416); experiment: Displacement of [3H]7-OH-DPAT from human recombinant dopamine D2S receptor at 10 uM after 60 mins by scintillation counting analysis relative to control
D(2) dopamine receptor (Homo sapiens), sequence (P14416 whole entry): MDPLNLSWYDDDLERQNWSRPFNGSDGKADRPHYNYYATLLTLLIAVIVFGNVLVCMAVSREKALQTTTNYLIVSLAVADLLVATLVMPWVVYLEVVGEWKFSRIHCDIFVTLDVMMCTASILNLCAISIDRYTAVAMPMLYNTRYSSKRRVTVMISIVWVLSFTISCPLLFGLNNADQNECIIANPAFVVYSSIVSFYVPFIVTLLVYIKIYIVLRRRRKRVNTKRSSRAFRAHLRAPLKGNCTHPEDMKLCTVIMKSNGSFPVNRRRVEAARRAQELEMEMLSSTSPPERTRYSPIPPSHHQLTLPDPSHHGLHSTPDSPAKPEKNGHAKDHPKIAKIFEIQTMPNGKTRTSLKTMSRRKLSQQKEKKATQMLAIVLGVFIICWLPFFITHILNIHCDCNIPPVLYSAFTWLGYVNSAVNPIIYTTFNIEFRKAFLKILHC

[24] = system: Mus musculus; experiment: Renal toxicity in mouse assessed as effect on BUN level at 1 to 50 mg/kg, ip dosed daily for 1 month; format: organism-based; settings: in vivo
[25] = target: Delta-type opioid receptor (Homo sapiens) (UniProt P41143); experiment: Displacement of [3H]DADLE from human recombinant delta opioid receptor after 60 mins by scintillation counting analysis relative to control
Delta-type opioid receptor (Homo sapiens), sequence (P41143 whole entry): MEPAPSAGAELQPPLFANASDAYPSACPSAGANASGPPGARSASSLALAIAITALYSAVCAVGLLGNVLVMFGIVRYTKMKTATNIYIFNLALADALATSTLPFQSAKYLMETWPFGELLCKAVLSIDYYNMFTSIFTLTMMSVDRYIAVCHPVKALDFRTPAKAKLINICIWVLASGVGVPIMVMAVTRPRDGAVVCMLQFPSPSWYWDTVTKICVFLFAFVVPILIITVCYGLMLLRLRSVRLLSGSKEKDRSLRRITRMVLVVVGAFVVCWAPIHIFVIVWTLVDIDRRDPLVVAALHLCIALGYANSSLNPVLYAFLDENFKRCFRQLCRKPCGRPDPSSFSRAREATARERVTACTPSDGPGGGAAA

[26] = Total clearance in rat at 10 mg/kg, iv; format: ADME, organism-based; settings: in vivo
[27] = system: Mus musculus; experiment: Anti-inflammatory activity in poly(I:C)-induced airway inflammation C57BL/6 mouse model assessed as reduction in total cells in bronchoalveolar lavage fluid at 10 mg/kg, ip administered 1 day prior to poly(I:C) stimulation and redosed on day 2 followed by poly(I:C) stimulation by trypan blue staining-based hemocytometric analysis; format: functional, organism-based
[28] = target: 5-hydroxytryptamine receptor 1B (Homo sapiens) (UniProt P28222); experiment: Displacement of [125I]-CYP from human 5-HT1B receptor at 10 uM after 120 mins by scintillation counting analysis relative to control
5-hydroxytryptamine receptor 1B (Homo sapiens), sequence (P28222 whole entry): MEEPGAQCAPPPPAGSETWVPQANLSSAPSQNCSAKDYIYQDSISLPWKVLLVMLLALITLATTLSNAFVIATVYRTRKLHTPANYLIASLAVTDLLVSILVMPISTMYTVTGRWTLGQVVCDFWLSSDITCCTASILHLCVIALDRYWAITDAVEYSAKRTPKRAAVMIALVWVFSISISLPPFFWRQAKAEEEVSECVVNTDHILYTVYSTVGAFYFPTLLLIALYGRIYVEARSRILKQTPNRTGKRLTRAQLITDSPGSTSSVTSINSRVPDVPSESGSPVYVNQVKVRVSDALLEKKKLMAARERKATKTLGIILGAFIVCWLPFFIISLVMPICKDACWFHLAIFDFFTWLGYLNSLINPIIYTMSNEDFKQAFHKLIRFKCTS

[29] = Volume of distribution at steady state in rat at 10 mg/kg, iv; format: ADME, organism-based; settings: in vivo, read-out: Vdss
[30] = target: Vasopressin V1a receptor (Homo sapiens) (UniProt P37288); experiment: Displacement of [3H]AVP from human recombinant V1a receptor at 10 uM after 60 mins by scintillation counting analysis relative to control
[31] = organism: Rattus norvegicus; experiment: Displacement of [3H]flunitrazepam from rat brain central BZD at 10 uM after 60 mins by radioligand binding assay relative to control
[32] = target: Alpha-1A adrenergic receptor (Homo sapiens) (UniProt P35348); experiment: Displacement of [3H]prazosin from human recombinant adrenergic alpha1A receptor at 10 uM after 120 mins by scintillation counting analysis relative to control
Alpha-1A adrenergic receptor (Homo sapiens), sequence (P35348 whole entry): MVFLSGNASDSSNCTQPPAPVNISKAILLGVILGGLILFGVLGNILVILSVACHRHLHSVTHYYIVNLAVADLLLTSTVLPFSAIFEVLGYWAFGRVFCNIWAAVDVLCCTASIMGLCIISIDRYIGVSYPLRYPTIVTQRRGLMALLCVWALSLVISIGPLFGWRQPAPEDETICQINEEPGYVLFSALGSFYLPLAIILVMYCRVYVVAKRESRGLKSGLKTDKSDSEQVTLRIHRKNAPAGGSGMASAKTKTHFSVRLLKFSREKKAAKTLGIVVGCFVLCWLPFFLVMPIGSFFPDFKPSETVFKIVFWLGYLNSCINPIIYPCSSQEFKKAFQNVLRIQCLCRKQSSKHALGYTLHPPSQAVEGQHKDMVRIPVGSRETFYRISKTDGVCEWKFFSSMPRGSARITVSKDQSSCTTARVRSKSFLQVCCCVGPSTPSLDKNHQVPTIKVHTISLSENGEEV

Cc1cc(/N=N/c2ccc(S(=O)(=O)NC3CCCC3)cc2)c(N)cc1O
Activity [1]: Non-Toxic
Activity [2]: -10.1%
Activity [3]: Non-Toxic
AUC(0-t) [4]: 104 ng·h/mL
Activity [5]: -1.5%
Activity [6]: Active
Activity [7]: 7.4%
Activity [8]: Non-Toxic
Activity [9]: 4.8%
Activity [10]: 21.6%
Activity [11]: 39.4%
Activity [12]: 7.1%
Activity [13]: 28.2 to 41.6%
Activity [14]: Non-Toxic
Activity [15]: Non-Toxic
Activity [16]: 8.9%
Activity [17]: 17.4%
inhibition at 1 h, 10 µM [18]: 23.6%
Activity [19]: 59.3%
Activity [20]: -12.9%
Activity [21]: Non-Toxic
Activity [22]: 8.5%
Activity [23]: 36.9%
Activity [24]: Non-Toxic
Activity [25]: -2.7%
clearance [26]: 14.7 mL/min/kg
Activity [27]: Active
Activity [28]: -9.6%
Vd [29]: 1.12 L/kg
Activity [30]: 32.4%
Activity [31]: 8.3%
Activity [32]: 17.2%
